Laboratory results reported in paper PMC9435035 (ACS Omega, 2022).

Key:
[1] = target: α-glucosidase (Saccharomyces cerevisiae, UniProt P53341); test: α-glucosidase inhibitory activity; assay type: biochemical; conditions: read-out: glucosidase inhibition IC50 ± SEM; mean ± SEM
[2] = system: Balb/C mice; test: acute toxicity study in mice; assay type: in vivo; conditions: for mortality: maximum oral dose of 2000 mg/kg (b.w.); for toxic effects (diarrhea, convulsions, lethargy, sleeping, salivation, tremor): oral up to 2000 mg/kg, observed daily for 2 weeks
Outline: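 Two-phase modified Lorke protocol in Balb/C mice (20–25 g), four per group. Phase 1: control given Tween-80 (2%); other groups received oral test compound at 100, 500 or 1000 mg/kg. Phase 2: oral doses of 1250, 1500 and 2000 mg/kg. Animals observed for the first 24 h, then daily for 2 weeks for diarrhea, convulsions, lethargy, sleeping, salivation and tremors, with mortality monitored.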

[3] = body weight of STZ-induced diabetic rats; assay type: in vivo, Wistar albino rats; conditions: for body weight, day 1: day 1, in g (unit assumed); for body weight, day 7: day 7, in g (unit assumed); for body weight, day 14: day 14, in g (unit assumed); for body weight, day 21: day 21, in g (unit assumed); for body weight, day 28: day 28, in g (unit assumed)
Outline: (§1)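 Male Wistar albino rats (170–200 g, 8–10 weeks), fasted overnight, given STZ 50 mg/kg i.p. in 0.1 M citrate buffer, then 10% glucose for 3 days. Tail-vein glucose by glucometer at 72 h; >250 mg/dL counted as diabetic. Body weight and blood glucose on days 1, 7, 14, 21 and 28. Means ± SEM, one-way ANOVA with Dunnett's test.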

[4] = system: streptozotocin-induced diabetic Wistar rats; test: serum profile; assay type: in vivo, Wistar albino rats; conditions: STZ-diabetic rats; for (ALP) IU / (SGOT) IU / (SGPT) IU: serum
Outline: (§2)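 STZ-diabetic Wistar rats (n = 8 per group) received test compound at 10 or 20 mg/kg p.o., or glibenclamide 500 μg/kg p.o., once daily for 28 days; controls received vehicle. On day 28, rats were anesthetised with pentobarbital sodium (35 mg/kg) and blood was drawn by cardiac puncture. Serum ALP, SGPT, SGOT, LDL, HDL, TG, total cholesterol, creatinine and insulin were measured. Means ± SEM, one-way ANOVA with Dunnett's test.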

[5] = system: streptozotocin-induced diabetic Wistar rats; test: lipid profile in streptozotocin-induced diabetes; assay type: in vivo, Wistar albino rats; conditions: STZ-diabetic rats
Outline: as §2

[6] = system: streptozotocin-induced diabetic Wistar rats; test: antidiabetic activity: blood glucose in STZ-induced diabetes; assay type: in vivo, Wistar albino rats
Outline: as §1

[7] = system: overnight fasted normal rats; test: oral glucose tolerance test; assay type: in vivo, Wistar albino rats; conditions: OGTT, glucose 3 g/kg oral
[8] = 10 mg/kg p.o. once daily, day 28
[9] = 20 mg/kg p.o. once daily, day 28, 20 mg/kg

α-glucosidase, sequence (P53341 whole entry): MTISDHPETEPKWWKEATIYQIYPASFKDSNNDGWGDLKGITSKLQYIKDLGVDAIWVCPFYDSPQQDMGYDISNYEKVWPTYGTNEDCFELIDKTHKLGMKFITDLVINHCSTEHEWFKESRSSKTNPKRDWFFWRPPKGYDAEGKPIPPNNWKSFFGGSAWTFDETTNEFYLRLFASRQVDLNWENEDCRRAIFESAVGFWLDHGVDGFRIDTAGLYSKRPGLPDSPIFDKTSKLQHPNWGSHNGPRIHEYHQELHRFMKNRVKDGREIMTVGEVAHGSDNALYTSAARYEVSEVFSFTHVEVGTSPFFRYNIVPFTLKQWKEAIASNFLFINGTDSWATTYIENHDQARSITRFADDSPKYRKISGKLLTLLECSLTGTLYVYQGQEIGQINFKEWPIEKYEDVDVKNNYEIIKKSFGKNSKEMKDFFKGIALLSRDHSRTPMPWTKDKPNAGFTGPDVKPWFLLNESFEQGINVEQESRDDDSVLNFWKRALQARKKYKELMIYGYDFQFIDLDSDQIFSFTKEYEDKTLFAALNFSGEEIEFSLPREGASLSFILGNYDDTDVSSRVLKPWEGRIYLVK

## 1-Phenyl-3-(4-(4-(p-tolyl)-2,3-dihydrobenzo[b][1,5]thiazepin-2-yl)phenyl)prop-2-en-1-one [6B]
[1]
  IC50: 3.63 ± 0.36 µM
[2]
  mortality: no mortality
  toxic effects (diarrhea, convulsions, lethargy, sleeping, salivation, tremor): no toxic effects
[3]; 10 mg/kg
  body weight, day 1: 190.0 ± 3.98
  body weight, day 7: 182.5 ± 4.19
  body weight, day 14: 187.1 ± 4.88
  body weight, day 21: 183.4 ± 4.60
  body weight, day 28: 180.9 ± 4.23
[3]; 20 mg/kg
  body weight, day 1: 194.1 ± 4.41
  body weight, day 7: 189.3 ± 4.61
  body weight, day 14: 190.3 ± 4.71
  body weight, day 21: 186.7 ± 3.96
  body weight, day 28: 184.3 ± 4.33
[4]; 10 mg/kg for 28 days
  insulin level: 0.658 ± 0.31 ng/mL
  serum creatinine: 0.82 ± 0.22 mg/dL
  (ALP) IU: 214.19 ± 4.11 IU
  (SGOT) IU: 25.81 ± 2.16 IU
  (SGPT) IU: 25.90 ± 2.11 IU
[4]; 20 mg/kg for 28 days
  insulin level: 0.667 ± 0.40 ng/mL
  serum creatinine: 0.75 ± 0.30 mg/dL
  (ALP) IU: 204.71 ± 4.13 IU
  (SGOT) IU: 22.31 ± 2.17 IU
  (SGPT) IU: 23.01 ± 2.11 IU
[5]; 10 mg/kg for 28 days
  LDL: 130.21 ± 3.99 mg/dL
  TG: 145.21 ± 4.98 mg/dL
  total CH: 151.07 ± 4.92 mg/dL
[5]; 10 mg/kg for 28 days, 10 mg/kg
  HDL: 44.89 ± 3.01 mg/dL
[5]; 20 mg/kg for 28 days
  LDL: 113.41 ± 4.71 mg/dL
  TG: 116.82 ± 4.41 mg/dL
  total CH: 137.11 ± 3.71 mg/dL
[5]; 20 mg/kg for 28 days, 20 mg/kg
  HDL: 52.07 ± 2.69 mg/dL
[6]; 10 mg/kg p.o. once daily
  blood glucose level, day 1: 381.40 ± 4.30 mg/dL
[6]; 10 mg/kg p.o. once daily, day 7, 10 mg/kg
  blood glucose level, day 7: 280.90 ± 4.66 mg/dL
[6]; 10 mg/kg p.o. once daily, day 14, 10 mg/kg
  blood glucose level, day 14: 205.31 ± 4.01 mg/dL
[6]; 10 mg/kg p.o. once daily, day 21, 10 mg/kg
  blood glucose level, day 21: 150.45 ± 4.92 mg/dL
[6]; [8]
  blood glucose level, day 28: 135.67 ± 3.89 mg/dL
[6]; 20 mg/kg p.o. once daily
  blood glucose level, day 1: 380.30 ± 4.78 mg/dL
[6]; 20 mg/kg p.o. once daily, day 7, 20 mg/kg
  blood glucose level, day 7: 228.44 ± 5.06 mg/dL
[6]; 20 mg/kg p.o. once daily, day 14, 20 mg/kg
  blood glucose level, day 14: 166.09 ± 4.46 mg/dL
[6]; 20 mg/kg p.o. once daily, day 21, 20 mg/kg
  blood glucose level, day 21: 129.71 ± 4.09 mg/dL
[6]; [9]
  blood glucose level, day 28: 111.81 ± 4.08 mg/dL
[7]; dose 10 mg/kg
  blood glucose level, 0 min: 103.41 ± 4.05 mg/dL
  blood glucose level, 30 min: 125.39 ± 4.10 mg/dL
  blood glucose level, 60 min: 120.41 ± 4.81 mg/dL
  blood glucose level, 90 min: 112.61 ± 4.81 mg/dL
  blood glucose level, 120 min: 114.91 ± 4.59 mg/dL
[7]; dose 20 mg/kg
  blood glucose level, 0 min: 100.93 ± 4.11 mg/dL
  blood glucose level, 30 min: 119.91 ± 4.62 mg/dL
  blood glucose level, 60 min: 121.66 ± 4.31 mg/dL
  blood glucose level, 90 min: 111.22 ± 4.21 mg/dL
  blood glucose level, 120 min: 109.78 ± 5.01 mg/dL

## 2-(3-Methoxy-4-propoxyphenyl)-4-(p-tolyl)-2,3-dihydrobenzo[b][1,5]thiazepine [5B]
[1]
  IC50: 6.28 ± 0.71 µM

## 2-(4-Butoxy-3-methoxyphenyl)-4-(p-tolyl)-2,3-dihydrobenzo[b][1,5]thiazepine [9B]
[1]
  IC50: 8.56 ± 0.59 µM

## 2-(4-Ethoxyphenyl)-4-(p-tolyl)-2,3-dihydrobenzo[b][1,5]thiazepine [8B]
[1]
  IC50: 9.44 ± 0.83 µM

## 4-(4-(p-Tolyl)-2,3-dihydrobenzo[b][1,5]thiazepin-2-yl)benzoic acid [7B]
[1]
  IC50: 3.96 ± 0.42 µM
[2]
  mortality: no mortality
  toxic effects (diarrhea, convulsions, lethargy, sleeping, salivation, tremor): no toxic effects
[3]; 10 mg/kg
  body weight, day 1: 191.1 ± 4.07
  body weight, day 7: 188.2 ± 4.57
  body weight, day 14: 185.6 ± 4.90
  body weight, day 21: 184.1 ± 4.71
  body weight, day 28: 183.7 ± 4.32
[3]; 20 mg/kg
  body weight, day 1: 188.9 ± 4.67
  body weight, day 7: 190.8 ± 4.21
  body weight, day 14: 188.1 ± 4.62
  body weight, day 21: 185.2 ± 3.91
  body weight, day 28: 186.1 ± 4.58
[4]; 10 mg/kg for 28 days
  insulin level: 0.621 ± 0.37 ng/mL
[4]; 10 mg/kg for 28 days, 10 mg/kg
  serum creatinine: 0.85 ± 0.37 mg/dL
  (ALP) IU: 217.14 ± 4.61 IU
  (SGOT) IU: 26.71 ± 1.91 IU
  (SGPT) IU: 27.07 ± 2.77 IU
[4]; 20 mg/kg for 28 days
  insulin level: 0.639 ± 0.29 ng/mL
[4]; 20 mg/kg for 28 days, 20 mg/kg
  serum creatinine: 0.79 ± 0.31 mg/dL
  (ALP) IU: 209.01 ± 4.29 IU
  (SGOT) IU: 23.08 ± 2.11 IU
  (SGPT) IU: 23.91 ± 2.21 IU
[6]; 10 mg/kg p.o. once daily
  blood glucose level, day 1: 377.08 ± 5.01 mg/dL
[6]; 10 mg/kg p.o. once daily, day 7
  blood glucose level, day 7: 290.20 ± 4.93 mg/dL
[6]; 10 mg/kg p.o. once daily, day 14
  blood glucose level, day 14: 215.76 ± 5.03 mg/dL
[6]; 10 mg/kg p.o. once daily, day 21
  blood glucose level, day 21: 153.19 ± 4.66 mg/dL
[6]; [8]
  blood glucose level, day 28: 136.51 ± 5.19 mg/dL
[6]; 20 mg/kg p.o. once daily
  blood glucose level, day 1: 374.21 ± 4.12 mg/dL
[6]; 20 mg/kg p.o. once daily, day 7
  blood glucose level, day 7: 238.39 ± 5.11 mg/dL
[6]; 20 mg/kg p.o. once daily, day 14
  blood glucose level, day 14: 171.44 ± 4.98 mg/dL
[6]; 20 mg/kg p.o. once daily, day 21
  blood glucose level, day 21: 134.20 ± 5.03 mg/dL
[6]; [9]
  blood glucose level, day 28: 112.97 ± 4.56 mg/dL
[7]; dose 10 mg/kg
  blood glucose level, 0 min: 104.01 ± 4.97 mg/dL
  blood glucose level, 30 min: 120.71 ± 5.01 mg/dL
  blood glucose level, 60 min: 120.90 ± 4.54 mg/dL
  blood glucose level, 90 min: 116.52 ± 4.11 mg/dL
  blood glucose level, 120 min: 109.25 ± 4.91 mg/dL
[7]; dose 20 mg/kg
  blood glucose level, 0 min: 103.88 ± 4.04 mg/dL
  blood glucose level, 30 min: 117.41 ± 4.70 mg/dL
  blood glucose level, 60 min: 114.22 ± 4.97 mg/dL
  blood glucose level, 90 min: 117.01 ± 4.66 mg/dL
  blood glucose level, 120 min: 108.91 ± 4.87 mg/dL

## COc1ccc(Cl)cc1C(=O)NCCc1ccc(S(=O)(=O)NC(=O)NC2CCCCC2)cc1 [glibenclamide, reference compound]
[3]; 0.5 mg/kg
  body weight, day 1: 187.4 ± 4.57
  body weight, day 7: 190.2 ± 3.98
  body weight, day 14: 177.1 ± 4.21
  body weight, day 21: 183.7 ± 4.33
  body weight, day 28: 185.1 ± 4.48
[4]; 0.5 mg/kg for 28 days
  insulin level: 0.754 ± 0.33 ng/mL
  serum creatinine: 0.57 ± 0.23 mg/dL
  (ALP) IU: 185.32 ± 5.71 IU
  (SGOT) IU: 20.68 ± 2.01 IU
  (SGPT) IU: 19.63 ± 2.11 IU
[5]; 0.5 mg/kg for 28 days
  HDL: 65.90 ± 2.71 mg/dL
  LDL: 96.12 ± 4.31 mg/dL
  TG: 105.43 ± 4.31 mg/dL
  total CH: 122.09 ± 4.89 mg/dL
[6]; 0.5 mg/kg p.o.
  blood glucose level, day 1: 352.28 ± 4.11 mg/dL
[6]; 0.5 mg/kg p.o., day 7
  blood glucose level, day 7: 231.12 ± 4.29 mg/dL
[6]; 0.5 mg/kg p.o., day 14
  blood glucose level, day 14: 151.43 ± 4.09 mg/dL
[6]; 0.5 mg/kg p.o., day 21
  blood glucose level, day 21: 118.87 ± 4.03 mg/dL
[6]; 0.5 mg/kg p.o., day 28
  blood glucose level, day 28: 101.68 ± 4.19 mg/dL
[7]; dose 0.5 mg/kg
  blood glucose level, 0 min: 102.03 ± 4.22 mg/dL
  blood glucose level, 30 min: 103.92 ± 5.01 mg/dL
  blood glucose level, 60 min: 108.71 ± 4.21 mg/dL
  blood glucose level, 90 min: 101.86 ± 4.21 mg/dL
  blood glucose level, 120 min: 104.12 ± 4.67 mg/dL
